ANO1 activ = TMEM16A chloride channel activators or potentiators, primary screen, cell-based, HTS; Anoctamin-1 (Mus musculus), Q8BHY3; HEK293 TMEM16A/YFP-H148Q/I152L, iodide quench fluorescence; stronger effect = lower value; B-score at 10 µM; 0.3% of 340,000 active; AID 623877, 2012;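 active means fluorescence-ratio B-score plate-corrected deviation score at least 3 library SD below zero, with starting fluorescence score within 5 deviations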;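 further: channel opened by trigger with iodide after compound preincubation; score built on the fluorescence ratio of max minus min over baseline; more negative score means more quench and so TMEM16A activation or potentiation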
Target sequence (Q8BHY3 whole entry, looked up): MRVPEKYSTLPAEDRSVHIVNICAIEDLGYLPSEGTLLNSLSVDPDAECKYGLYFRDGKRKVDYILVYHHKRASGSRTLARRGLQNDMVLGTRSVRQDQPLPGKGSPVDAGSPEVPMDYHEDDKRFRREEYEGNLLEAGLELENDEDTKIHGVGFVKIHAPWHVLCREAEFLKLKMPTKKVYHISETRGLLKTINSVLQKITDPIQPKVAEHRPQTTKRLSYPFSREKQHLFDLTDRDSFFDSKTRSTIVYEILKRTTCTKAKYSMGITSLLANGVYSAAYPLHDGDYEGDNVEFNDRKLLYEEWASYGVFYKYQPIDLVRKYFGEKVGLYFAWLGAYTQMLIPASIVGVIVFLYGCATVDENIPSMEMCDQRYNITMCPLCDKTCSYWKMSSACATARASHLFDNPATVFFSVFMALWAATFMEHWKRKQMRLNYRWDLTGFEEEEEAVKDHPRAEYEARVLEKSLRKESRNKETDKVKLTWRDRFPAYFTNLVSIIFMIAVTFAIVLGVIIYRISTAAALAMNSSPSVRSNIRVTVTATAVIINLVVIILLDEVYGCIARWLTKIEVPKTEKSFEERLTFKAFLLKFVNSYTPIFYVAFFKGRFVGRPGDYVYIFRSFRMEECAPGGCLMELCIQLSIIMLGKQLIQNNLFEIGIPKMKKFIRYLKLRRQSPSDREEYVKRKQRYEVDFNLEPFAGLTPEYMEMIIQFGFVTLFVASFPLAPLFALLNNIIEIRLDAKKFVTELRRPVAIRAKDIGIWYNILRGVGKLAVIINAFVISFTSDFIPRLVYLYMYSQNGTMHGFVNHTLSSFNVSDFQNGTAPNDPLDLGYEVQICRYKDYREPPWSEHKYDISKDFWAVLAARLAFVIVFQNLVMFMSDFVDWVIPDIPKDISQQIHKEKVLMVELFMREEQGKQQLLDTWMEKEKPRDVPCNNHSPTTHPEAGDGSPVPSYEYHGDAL
beta cell repl = inducers of MIN6 beta-cell proliferation, primary screen, ATP luminescence, uHTS; proliferation, % at 10 µM; 0.29% of 330,000 active; MIN6 cells proliferation, ATPlite luminescence, 48 h; cells starved in 0.2% serum; 100% = growth in 10% serum;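 active means compounds whose signal lies at least 3.5 SD above the mean of all wells on their plate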
MC4R antag cAMP = MC4R antagonists of cAMP signaling, primary screen, cell-based, TR-FRET, antagonist arm of biased-ligand search; Melanocortin receptor 4 (Homo sapiens), P32245; MC4R-expressing cells, MTII-stimulated cAMP, LANCE TR-FRET; inhibition, % at 6.5 µM; 0.48% of 360,000 active; AID 540295, 2011;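 active means inhibition above its plate's cutoff, the mean of tested wells on that plate plus 3 SD, cut at about 29% in these data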
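Test system: U2OS cells stably expressing human melanocortin 4 receptor (MC4R); also added: Melanotan II challenge; compound: 6.5 µM single dose; timing: 30-min compound preincubation, 1-h Melanotan II challenge, 1-h detection, room temperature; signal: Eu-cAMP/anti-cAMP TR-FRET, emission 671 nm; repeats: one well per compound, no replicates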
MC4R barr agon = MC4R agonists recruiting beta-arrestin, primary screen, cell-based, luminescence, agonist arm of biased-ligand search; Melanocortin receptor 4 (Homo sapiens), P32245; U2OS MC4R beta-arrestin complementation; percent of melanotan II response, DMSO zero; activation, % at 8.9 µM; 0.98% of 360,000 active; AID 540308, 2011;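 active means activation above a per-plate cutoff, the mean activation of sample wells on that plate plus 3 SD, cut at about 8% in these data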
ANO1 block = TMEM16A chloride channel inhibitors, primary screen, cell-based, HTS; Anoctamin-1 (Mus musculus), Q8BHY3; HEK293 TMEM16A/YFP iodide influx fluorescence, ionomycin; normalized B-score (activity score, 25-100; higher = stronger inhibition) at 10 µM; 1.2% of 310,000 active; AID 588511, 2011;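 active means ratio plate-corrected score three or more library SD toward inhibition, starting fluorescence score within five deviations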;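 further: score derived from kinetic fluorescence span divided by baseline fluorescence per well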
m5-HT2A agonist = mouse Htr2a agonists via beta-arrestin recruitment, primary screen, cell-based, luminescence | 5-hydroxytryptamine receptor 2A (Mus musculus), P35363 | CHO-K1 mHTR2A beta-arrestin complementation; percent of 30 µM serotonin response | activation, % at 7.6 µM | 0.66% of 360,000 active | AID 624169, 2012;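 active means activation above a run cutoff, the mean activation of all tested compounds plus 3 SD, cut at about 14% in these data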
TMEM16A reconf = TMEM16A chloride channel inhibitors, confirmation, cell-based, re-confirmation; shares compounds with ANO1 block; 39% of 2,300 active; HEK293 TMEM16A/YFP-H148Q, iodide quench fluorescence; ionomycin added to raise cell calcium; inhibition, % at 10 µM; AID 652189, 2013;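 active means mean duplicate percent inhibition, scaled so buffer wells are 0 and the reference blocker 100, over three buffer SD above buffer mean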
HEK293 Ca mobil = calcium mobilization in TMEM16A/YFP HEK293 cells, confirmation, counter-screen for TMEM16A inhibitor project; shares compounds with ANO1 block; Fluo4 calcium mobilization; calcium response (% of ionomycin), % at 10 µM; 2% of 2,300 active;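 active means duplicate-averaged calcium signal over 20% of the ionomycin maximum, relative to buffer baseline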;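 further: each well's signal is peak minus trough fluorescence divided by its pre-addition baseline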
YFP-HEK293 quench = iodide YFP quench changes in parental YFP-HEK293, counter-screen for TMEM16A inhibitor project, cell-based; ionomycin; YFP ratio F(max-min)/F0 at 10 µM; shares compounds with ANO1 block; AID 652233, 2013; 2,300 tested, under 10 active;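 active means yellow fluorescent protein signal ratio exceeding the buffer control mean by over 5 SD of those controls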;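 further: ratio is mean of duplicate wells from kinetic YFP trace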
ClC-1 rat inh = ClC-1 chloride channel inhibition, selectivity assay for TMEM16A inhibitor project, cell-based, voltage-dependent ClC-1. shares compounds with ANO1 block. AID 652236, 2013. CHO ClC-1-YFP, iodide influx fluorescence quench; iodide control reads 0, buffer control 100. 2,300 tested, under 10 active. ratio percent, % at 10 µM;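 active means duplicate-mean ratio percent above the mean of iodide-only control wells, which defines zero, plus 5 of their SD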;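 further: higher percent means stronger block of ClC-1 iodide influx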
Each line names hits and unclear results; the compound was inactive in the other large screens (follow-up assays come after a bar, where shown). Shown are actives, neighbours in structure and some others; about 3.4% of the full set was active somewhere.

Cc1cc(C)c(S(=O)(=O)/N=C2\C=C(Nc3ccc(C(=O)O)cc3)C(=O)c3ccccc32)c(C)c1	ANO1 block 25 | TMEM16A reconf 26% | HEK293 Ca mobil inactive | YFP-HEK293 quench inactive | ClC-1 rat inh inactive
CCN(CC)S(=O)(=O)c1cccc(NC(=O)COC(=O)c2cccs2)c1	ANO1 block 25 | TMEM16A reconf inactive | HEK293 Ca mobil inactive | YFP-HEK293 quench inactive | ClC-1 rat inh inactive
COC(=O)c1c(C)[nH]c(C(=O)OC(C)C(=O)NC2CCCCC2C)c1C (centres undefined)	none (no result: ANO1 activ, beta cell repl, ANO1 block)
COc1ccc(CNC(=O)CCCn2c(=S)[nH]c3cc4c(cc3c2=O)OCO4)cc1	none
Cc1csc(C(C#N)C(=O)c2cc3ccccc3o2)n1 (centres undefined)	ANO1 block 25 | TMEM16A reconf 30% | HEK293 Ca mobil inactive | YFP-HEK293 quench inactive | ClC-1 rat inh inactive
Cc1ccc(C(=O)N2c3ccccc3N(Cc3ccccc3)C(=O)C2(C)C)cc1	ANO1 block 100 | TMEM16A reconf 24% | HEK293 Ca mobil inactive | YFP-HEK293 quench inactive | ClC-1 rat inh inactive
CCc1ccc(NSc2ccccc2[N+](=O)[O-])cc1	ANO1 block 25 | TMEM16A reconf inactive | HEK293 Ca mobil inactive | YFP-HEK293 quench inactive | ClC-1 rat inh inactive
Nc1c(C(=O)O)ccc2c1C(=O)c1ccccc1C2=O	none
CC(CNC(=S)Nc1cc(F)cc(F)c1)CSc1ccc(Cl)cc1 (centres undefined)	ANO1 block 25 | TMEM16A reconf 43.5% | HEK293 Ca mobil inactive | YFP-HEK293 quench inactive | ClC-1 rat inh inactive
Cc1ccc(C(=O)N2CCCCC2)cc1NC1=C(Cl)C(=O)N(Cc2ccccc2)C1=O	none (no result: ANO1 block)
Cc1ccccc1S(=O)(=O)N1[C@@H](c2ccccc2)C(C(=O)O)=CC[C@H]1c1ccc(Cl)cc1	none
Cc1ccc(CN(C)C2CCN(C)CC2)cc1	none
CC(Oc1ccc(Cl)cc1)C(=O)NCCN1C(=O)S/C(=C\c2cccnc2)C1=O (centres undefined)	ANO1 block 25 | TMEM16A reconf 55.0% | HEK293 Ca mobil inactive | YFP-HEK293 quench inactive | ClC-1 rat inh inactive
CCN(CC)S(=O)(=O)c1cccc(NC(=O)CNc2cccc(S(=O)(=O)N3CCCC3)c2)c1	ANO1 block 25 | TMEM16A reconf inactive | HEK293 Ca mobil inactive | YFP-HEK293 quench inactive | ClC-1 rat inh inactive
Cc1c(N2C(=O)/C(=C/c3ccccc3)SC2=S)c(=O)n(-c2ccccc2)n1C	none
COc1ccc(N=Cc2c(O)ccc3ccccc23)cc1	none | TMEM16A reconf inactive | HEK293 Ca mobil inactive | YFP-HEK293 quench inactive | ClC-1 rat inh inactive
CCOC(=O)C1=C(c2cccc(Oc3ccccc3)c2)NC(=S)NC1C (centres undefined)	ANO1 block 100 | TMEM16A reconf inactive | HEK293 Ca mobil inactive | YFP-HEK293 quench inactive | ClC-1 rat inh inactive
CN(C)CCNc1nc(Oc2ccccc2)c2sccc2n1	none (no result: ANO1 activ, beta cell repl, ANO1 block)
COC(=O)c1ccc(CSc2nnnn2-c2ccccc2)o1	ANO1 block 100 | TMEM16A reconf inactive | HEK293 Ca mobil inactive | YFP-HEK293 quench inactive | ClC-1 rat inh inactive
O=C(CN1C(=O)NC2(CCCC2)C1=O)NNC(=O)c1ccccc1F	none (no result: ANO1 block)
CCCOC(=O)c1ccc(NC(=O)CSC2=Nc3ccccc3C3CC=NN23)cc1 (centres undefined)	ANO1 block 100 | TMEM16A reconf inactive | HEK293 Ca mobil inactive | YFP-HEK293 quench inactive | ClC-1 rat inh inactive
COc1cc2nc(N(CCCN(C)C)C(=O)c3ccc(S(=O)(=O)N4CCc5ccccc5C4)cc3)sc2cc1OC	none
CN=c1nc(-c2ccccc2)n(-c2ccccc2)s1	ANO1 block 25 | TMEM16A reconf inactive | HEK293 Ca mobil inactive | YFP-HEK293 quench inactive | ClC-1 rat inh inactive
Cc1ccc(NC(=C(C#N)C#N)c2ccccc2)cc1	none (no result: ANO1 activ, beta cell repl, ANO1 block)
COc1ccc(C(CNC(=O)c2cccc(NS(=O)(=O)c3ccc(Br)cc3)c2)N(C)C)cc1 (centres undefined)	none
O=S(=O)(Nc1nc2ccccc2nc1Nc1ccc(N2CCOCC2)cc1)c1cc(Cl)ccc1Cl	ANO1 block 100 | TMEM16A reconf 41.5% | HEK293 Ca mobil 26.5% | YFP-HEK293 quench inactive | ClC-1 rat inh inactive
Cn1c(=O)oc2cc(S(=O)(=O)N3CCN(C(=O)c4ccco4)CC3)ccc21	ANO1 block 100 | TMEM16A reconf inactive | HEK293 Ca mobil inactive | YFP-HEK293 quench inactive | ClC-1 rat inh inactive
CCCOc1ccc(F)cc1-c1cc(C(=O)NCc2cccs2)[nH]n1	none (no result: ANO1 activ, beta cell repl, ANO1 block)
CC(C)Cn1c(N)c(C(=O)COC(=O)c2cc(C3CC3)nc3ccccc23)c(=O)n(C)c1=O	ANO1 block 25 (no result: ANO1 activ, MC4R antag cAMP, MC4R barr agon, m5-HT2A agonist) | TMEM16A reconf inactive | HEK293 Ca mobil inactive | YFP-HEK293 quench inactive | ClC-1 rat inh inactive
COC(=O)c1cccc(Nc2ncnc3sccc23)c1	ANO1 block 100 | TMEM16A reconf 26% | HEK293 Ca mobil inactive | YFP-HEK293 quench inactive | ClC-1 rat inh inactive
N#Cc1cccnc1N1CCN(C(C(=O)NC2CCCC2)c2ccc(F)cc2)CC1 (centres undefined)	none (no result: ANO1 activ, beta cell repl, MC4R antag cAMP, MC4R barr agon, ANO1 block)
Cn1c(SCC(=O)N2CCN(c3ccccc3)CC2)nnc1-c1c[nH]c2ccccc12	ANO1 block 100 | TMEM16A reconf 21.0% | HEK293 Ca mobil inactive | YFP-HEK293 quench inactive | ClC-1 rat inh inactive

From PubChem BioAssay
